Reference: ChEMBL document CHEMBL4257549, “Design, synthesis and biological evaluation of benzimidazole-rhodanine conjugates as potent topoisomerase II inhibitors” (Medchemcomm, 2018)
Activity calls are given as the source filed them. The rule behind the calls is not given here.

What was measured:
[1] = target: T1, DNA topoisomerase 1 (Homo sapiens) (UniProt P11387); test: Inhibition of topoisomerase 1 (unknown origin)-mediated pBR322 DNA relaxation at 50 uM after 30 mins by agarose gel electrophoresis
T1 sequence (whole entry): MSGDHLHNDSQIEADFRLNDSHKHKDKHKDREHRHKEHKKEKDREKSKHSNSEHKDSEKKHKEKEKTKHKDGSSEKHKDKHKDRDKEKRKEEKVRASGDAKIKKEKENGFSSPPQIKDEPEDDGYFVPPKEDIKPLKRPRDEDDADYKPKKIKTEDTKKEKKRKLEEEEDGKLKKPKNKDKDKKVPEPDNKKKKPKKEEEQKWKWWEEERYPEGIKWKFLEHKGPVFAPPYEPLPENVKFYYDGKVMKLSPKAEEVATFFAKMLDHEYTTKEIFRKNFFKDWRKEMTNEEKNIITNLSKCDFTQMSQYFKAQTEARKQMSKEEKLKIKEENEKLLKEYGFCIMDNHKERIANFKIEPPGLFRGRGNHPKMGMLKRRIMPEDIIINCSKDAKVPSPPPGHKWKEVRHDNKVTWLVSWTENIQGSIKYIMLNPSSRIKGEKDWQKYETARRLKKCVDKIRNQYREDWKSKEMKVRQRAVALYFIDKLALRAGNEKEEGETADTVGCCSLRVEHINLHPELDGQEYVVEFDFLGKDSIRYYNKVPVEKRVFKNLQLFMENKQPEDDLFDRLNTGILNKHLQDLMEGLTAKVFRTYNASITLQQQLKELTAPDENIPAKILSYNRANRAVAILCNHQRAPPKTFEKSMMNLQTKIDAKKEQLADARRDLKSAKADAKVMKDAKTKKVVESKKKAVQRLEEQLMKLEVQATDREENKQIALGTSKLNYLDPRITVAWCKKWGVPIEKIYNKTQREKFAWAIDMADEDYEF
Method in brief: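 Topo I relaxation of pBR322 with compound at 30 min, 37 °C, camptothecin positive control. Stopped with SDS/bromophenol blue/glycerol dye, run on 1% agarose in TAE for 1.5 h, Ged Red stained, UV visualized.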

Raji = test: Cytotoxicity against human Raji cells after 48 hrs by MTT assay; type: functional, cell-based
Method in brief: (§1)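 Cells seeded at 5000 per well, left overnight, then exposed to compound at 0–50 μM for 48 h. MTT (20 μL of 2.5 mg mL−1) added for a further 4 h at 37 °C, formazan dissolved in DMSO, absorbance read at 570 nm. Quadruplicate wells, N > 2 determinations, mean IC50 taken as the concentration reducing cell number to 50%.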

PC-3 = test: Cytotoxicity against human PC3 cells after 48 hrs by MTT assay; type: functional, cell-based; conditions: PC-3, 48 h; method in brief: as §1
Homo sapiens [2] = species: Homo sapiens; test: Inhibition of human topoisomerase 2-mediated pBR322 DNA relaxation at 20 uM after 30 mins by agarose gel electrophoresis
A549 = test: Cytotoxicity against human A549 cells after 48 hrs by MTT assay; type: functional, cell-based; conditions: A549, 48 h; method in brief: as §1
MDA-MB-231 = test: Cytotoxicity against human MDA-MB-231 cells after 48 hrs by MTT assay; type: functional, cell-based; conditions: MDA-MB-231, 48 h; method in brief: as §1
HeLa = test: Cytotoxicity against human HeLa cells after 48 hrs by MTT assay; type: functional, cell-based; method in brief: as §1
Homo sapiens [3] = species: Homo sapiens; test: Inhibition of human topoisomerase 2-mediated pBR322 DNA relaxation at 10 uM after 30 mins by agarose gel electrophoresis
HL-60 = test: Cytotoxicity against human HL60 cells after 48 hrs by MTT assay; type: functional, cell-based; conditions: HL-60, 48 h; method in brief: as §1
Homo sapiens [4] = species: Homo sapiens; test: Inhibition of human topoisomerase 2-mediated pBR322 DNA relaxation at 50 uM after 30 mins by agarose gel electrophoresis
Method in brief: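 Relaxation of 200 ng supercoiled pBR322 by 1 U Topo II (TopoGEN) in 20 μL buffer: 50 mM Tris-HCl pH 8.0, 150 mM NaCl, 10 mM MgCl2, 2 mM ATP, 0.5 mM DTT, 30 μg/mL BSA. Incubated 30 min at 37 °C, stopped with sarcosyl/glycerol dye. Products run on 1% agarose in TAE (1.5 h, 75 V), Ged Red stained, UV imaged; etoposide positive control.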

DNA [5] = test: Induction of Escherichia coli pBR322 DNA intercalation assessed as transformation of topoisomerase1-relaxed pBR322 DNA in to supercoiled DNA at 5 uM preincubated for 10 mins followed by topoisomerase-1 addition and measured after 30 mins by agarose gel electrophoresis method; type: nucleic-acid assay
Method in brief: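 0.1 μg relaxed DNA incubated with compound 10 min at room temperature, then Topo I (1 U) added, 37 °C for 30 min. Stopped with phenol-chloroform and SDS/EDTA. Products resolved on agarose gel in TAE and imaged under UV.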

DNA [6] = test: Induction of Escherichia coli pBR322 DNA intercalation assessed as transformation of topoisomerase1-relaxed pBR322 DNA in to supercoiled DNA at 50 uM preincubated for 10 mins followed by topoisomerase-1 addition and measured after 30 mins by agarose gel electrophoresis method; type: nucleic-acid assay
Method in brief: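 Unwinding: pBR322 first relaxed by Topo I in buffer (50 mM Tris-HCl pH 7.5, 50 mM KCl, 10 mM MgCl2, 0.5 mM DTT, 0.1 mM EDTA, 30 μg/mL BSA). 0.1 μg relaxed DNA preincubated with compound 10 min at room temperature, then Topo I (1 U) added, 30 min at 37 °C. Phenol-chloroform stop, SDS/EDTA added, agarose electrophoresis in TAE, UV imaging.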

Homo sapiens [7] = species: Homo sapiens; test: Poison activity at human topoisomerase 2 assessed as […] at 50 uM after 6 mins by agarose gel electrophoresis
Homo sapiens [8] = species: Homo sapiens; test: Inhibition of catalytic activity of human topoisomerase 2 assessed as decrease in levels of linear pBR322 DNA trapped by etoposide at 50 uM after 6 mins by agarose gel electrophoresis
Homo sapiens [9] = species: Homo sapiens; test: Poison activity at human topoisomerase 2 assessed as transformation of supercoiled pBR322 DNA to linear pBR322 DNA at 100 uM after 6 mins by agarose gel electrophoresis
Homo sapiens [10] = species: Homo sapiens; test: Inhibition of human topoisomerase 2-mediated pBR322 DNA relaxation at 100 uM after 30 mins by agarose gel electrophoresis

Row | Compound | inhibition [1] | IC50 (Raji) [µM] | IC50 (PC-3) [µM] | inhibition (Homo sapiens [2]) | IC50 (A549) [µM] | IC50 (MDA-MB-231) [µM] | IC50 (HeLa) [µM] | inhibition (Homo sapiens [3]) | IC50 (HL-60) [µM] | inhibition (Homo sapiens [4]) | Activity (DNA [5]) | Activity (DNA [6]) | Activity (Homo sapiens [7]) | inhibition (Homo sapiens [8]) | Activity (Homo sapiens [9]) | inhibition (Homo sapiens [10])
1 | O=C(O)CN1C(=O)/C(=C/c2nc3cc(Cl)ccc3n2Cc2ccccc2F)SC1=S | inactive | 2.78 | 3.48 | Active | 5.64 | 1.67 | 9.52 | Active | 0.87 | Active | – | – | – | – | – | –
2 | Cc1ccc(Cn2c(/C=C3\SC(=S)N(CC(=O)O)C3=O)nc3cc(Cl)ccc32)cc1 | inactive | 20.9 | 26.7 | Active | 38.6 | 13.7 | 21.4 | Active | 2.72 | Active | – | – | – | – | – | –
3 | CC[n+]1c(-c2ccccc2)c2cc(N)ccc2c2ccc(N)cc21 | – | – | – | – | – | – | – | – | – | – | Active | – | – | – | – | –
4 | Cc1ccc(Cn2c(/C=C3\SC(=S)N(CC(=O)O)C3=O)nc3ccc(F)cc32)cc1 | inactive | 2.44 | 5.82 | Active | 9.64 | 3.86 | 3.92 | Active | 1.69 | Active | – | – | – | – | – | –
5 | O=C(O)CN1C(=O)/C(=C/c2nc3ccc(F)cc3n2Cc2ccccc2F)SC1=S | inactive | 22.4 | > 50 | Active | > 50 | > 50 | > 50 | Active | 5.23 | Active | – | – | – | – | – | –
6 | O=C(O)CN1C(=O)/C(=C/c2nc3ccc(Cl)cc3n2Cc2ccccc2F)SC1=S | inactive | 8.87 | 17.3 | Active | 26.9 | 9.57 | 7.62 | Active | 5.23 | Active | – | – | – | – | – | –
7 | O=C(O)CN1C(=O)/C(=C/c2nc3ccccc3n2Cc2ccccc2F)SC1=S | inactive | 1.23 | 1.86 | Active | 2.67 | 0.33 | 0.64 | Active | 0.21 | – | – | inactive | inactive | Active | – | –
8 | COc1ccc2nc(/C=C3\SC(=S)N(CC(=O)O)C3=O)n(Cc3ccccc3F)c2c1 | inactive | 12.3 | > 50 | Active | 36.2 | 22.4 | 28.1 | Active | 6.44 | Active | – | – | – | – | – | –
9 | Cc1ccc(Cn2c(/C=C3\SC(=S)N(CC(=O)O)C3=O)nc3ccccc32)cc1 | inactive | 0.96 | 2.64 | Active | 3.22 | 1.04 | 1.28 | Active | 0.54 | – | – | inactive | inactive | Active | – | –
10 | COc1ccc2c(c1)nc(/C=C1\SC(=S)N(CC(=O)O)C1=O)n2Cc1ccc(C)cc1 | inactive | 1.79 | 3.64 | Active | 5.68 | 1.22 | 1.82 | Active | 0.77 | Active | – | – | – | – | – | –
11 | O=C(O)CN1C(=O)/C(=C/c2nc3ccccc3n2Cc2ccc(F)c(F)c2)SC1=S | inactive | 7.25 | 5.97 | Active | 13.4 | 3.76 | 16 | Active | 2.74 | Active | – | – | – | – | – | –
12 | COc1cc([C@@H]2c3cc4c(cc3[C@@H](O[C@@H]3O[C@@H]5CO[C@@H](C)O[C@H]5[C@H](O)[C@H]3O)[C@H]3COC(=O)[C@H]23)OCO4)cc(OC)c1O [ETOPOSIDE] | – | 1.21 | 13.2 | Active | 2.46 | 30.3 | 28.6 | – | 0.58 | – | – | – | – | – | Active | Active
13 | Cc1ccc(Cn2c(/C=C3\SC(=S)N(CC(=O)O)C3=O)nc3cc(F)ccc32)cc1 | inactive | 3.28 | 10.2 | Active | 13.8 | 6.55 | 2.38 | Active | 1.17 | Active | – | – | – | – | – | –
